These results are taken from ChEMBL document CHEMBL4715860 (J Med Chem, 2020).

A short description of data set [1]: Metabolic stability in CD1 mouse hepatocytes assessed as parent compound remaining at 5 uM incubated for 3 hrs by LC-MS analysis. The conditions noted are these: read-out: Stabilty. It counts as ADME, cell-based, Hepatocyte. The essentials:
(§1)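 Cryopreserved primary hepatocytes in suspension (CD-1 mouse, Sprague-Dawley rat, Beagle dog, human). Compound diluted from 10 mM DMSO stock to 5 μM final. Sampled at 0, 15, 60, 90 and 180 min, protein precipitated with ACN plus internal standard, supernatant analysed by LC−MS. Run in duplicate. 7-ethoxycoumarin as positive control. Hepatocyte-free medium incubations as negative control.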

Data set [2] is described as follows: Metabolic stability in Sprague-Dawley rat hepatocytes assessed as parent compound remaining at 5 uM incubated for 3 hrs by LC-MS analysis. It counts as ADME, cell-based, Hepatocyte. The conditions noted are these: read-out: Stabilty. The essentials:
as §1

Data set [3] in a line: Metabolic stability in Beagle dog hepatocytes assessed as parent compound remaining at 5 uM incubated for 3 hrs by LC-MS analysis. Format: ADME, cell-based, Canis lupus familiaris, Hepatocyte. Conditions: read-out: Stabilty. The essentials:
as §1

A short description of data set [4]: Intrinsic clearance in CD1 mouse hepatocytes assessed per million cells at 5 uM incubated for 3 hrs by LC-MS analysis. It counts as ADME, cell-based, Hepatocyte. Conditions: read-out: CLH. The essentials:
(§2)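 Cryopreserved primary hepatocytes in suspension from CD-1 mouse, Sprague-Dawley rat, Beagle dog and human. Compound at 5 μM final (from 10 mM DMSO stock). Samples taken at 0, 15, 60, 90 and 180 min and quenched with ACN plus internal standard. Parent quantified by LC-MS. Hepatocyte-free medium incubations served as negative control; 7-ethoxycoumarin as positive control. Duplicate; CLint per 10^6 cells and t1/2.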

Data set [5] can be described thus: Intrinsic clearance in Sprague-Dawley rat hepatocytes assessed per million cells at 5 uM incubated for 3 hrs by LC-MS analysis. The conditions noted are these: read-out: CLH. It counts as ADME, cell-based, Hepatocyte. Summed up:
as §2

The nature of data set [6]: Intrinsic clearance in Beagle dog hepatocytes assessed per million cells at 5 uM incubated for 3 hrs by LC-MS analysis. It counts as ADME, cell-based, Canis lupus familiaris, Hepatocyte. Conditions: read-out: CLH. Summed up: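 Cryopreserved Beagle dog hepatocytes in suspension with compound at 5 μM (final, from 10 mM DMSO stock). Sampled at 0, 15, 60, 90 and 180 min, ACN-precipitated and analysed by LC-MS. Duplicates; 7-ethoxycoumarin as positive control, hepatocyte-free medium as negative control. CLint given per 10^6 cells, mean ± SEM (n = 2).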

A short description of data set [7]: Metabolic stability in CD1 mouse hepatocytes assessed as half-life at 5 uM incubated for 3 hrs by LC-MS analysis. It counts as ADME, cell-based, Hepatocyte. Summed up: as §2
Data set [8] in a line: Metabolic stability in Beagle dog hepatocytes assessed as half-life at 5 uM incubated for 3 hrs by LC-MS analysis. It counts as ADME, cell-based, Canis lupus familiaris, Hepatocyte. Summed up: as §2
Data set [9] can be described thus: AUC (0 to 8 hrs) in C57BL/6J mouse plasma at 10 mg/kg, po administered once a day for 4 consecutive days by mass spectrometry based UHPLC analysis. Set-up: route oral, time 4 day, dose 10 mg/kg. It counts as ADME, organism-based. The essentials:
(§3)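 Female C57BL/6J mice given 10 mg/kg p.o. in 20% Captisol once daily for 4 consecutive days. Plasma and brain sampled after the final dose on day 4, n = 3 per time point.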

Data set [10] in a line: Clearance in C57BL/6J mouse plasma at 10 mg/kg, po administered once a day for 4 consecutive days by mass spectrometry based UHPLC analysis. Format: ADME, organism-based. The conditions noted are these: time 4 day. Summed up: as §3
Data set [11] is described as follows: Cmax in C57BL/6J mouse brain at 10 mg/kg, po administered as single dose by mass spectrometry based UHPLC analysis. It counts as ADME, organism-based. Set-up: route oral, dose 10 mg/kg. The essentials:
(§4)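 Female C57BL/6J mice, one oral dose of 10 mg/kg in 20% Captisol; plasma and brain levels over time, n = 3 per time point (mean).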

Data set [12] can be described thus: Elimination half life in C57BL/6J mouse brain at 10 mg/kg, po administered as single dose by mass spectrometry based UHPLC analysis. It counts as ADME, organism-based. The conditions noted are these: read-out: beta t1/2 (converted). The essentials: as §4
Data set [13] is described as follows: Tmax in C57BL/6J mouse brain at 10 mg/kg, po administered once a day for 4 consecutive days by mass spectrometry based UHPLC analysis. It counts as ADME, organism-based. The conditions noted are these: time 4 day. The essentials:
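Female C57BL/6J mice dosed orally at 10 mg/kg in 20% Captisol, either once or once daily for 4 days with sampling after the last dose on day 4. Plasma and brain concentrations followed over time. Tmax taken from at least 3 time points.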

The nature of data set [14]: AUC (0 to 8 hrs) in C57BL/6J mouse plasma at 25 mg/kg, po administered as single dose by mass spectrometry based UHPLC analysis. Format: ADME, organism-based. Set-up: time < 8 hr, route oral, dose 25 mg/kg. Summed up: (§5)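 One oral dose of 25 mg/kg to female C57BL/6J mice. Plasma and brain concentrations followed over time, n = 3 per time point (mean).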
Data set [15] in a line: Clearance in C57BL/6J mouse plasma at 25 mg/kg, po administered as single dose by mass spectrometry based UHPLC analysis. Format: ADME, organism-based. The essentials: as §5
A short description of data set [16]: Cmax in C57BL/6J mouse brain at 25 mg/kg, po administered as single dose by mass spectrometry based UHPLC analysis. It counts as ADME, organism-based. On the set-up: route oral, dose 25 mg/kg. The essentials: as §5
The nature of data set [17]: Elimination half life in C57BL/6J mouse brain at 25 mg/kg, po administered as single dose by mass spectrometry based UHPLC analysis. Format: ADME, organism-based. The conditions noted are these: read-out: beta t1/2 (converted). Summed up:
as §5

Data set [18] has as its system Mus musculus. The experiment in a line: In vivo inhibition of PI3Kalpha in C57BL/6J mouse assessed as increase in plasma glucose concentration at 25 mg/kg, po measured after 8 hrs by glucoseoxidase-peroxide coupled colorimetric assay. Format: functional, organism-based. The essentials:
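Female C57BL/6J mice given one oral dose (25 mg/kg); plasma insulin and glucose monitored over time, mean ± SEM.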

Data set [19] concerns Mus musculus. The experiment in a line: In vivo inhibition of mTORC1 signalling in C57BL/6J mouse assessed as reduction in RPS6 phosphorylation at S235/236 residue in brain at 25 mg/kg, po measured after 0.5 to 2 hrs by Western blot analysis. Conditions: time 0.5-2 hrs. Format: functional, organism-based. The essentials:
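Time course in female C57BL/6J mice after 25 mg/kg p.o.: cortex taken at set time points and western blotted for pS6 and pPKB. Signals quantified against α-tubulin as % of control cortex; n = 3 per time point and n = 9 controls. Brain compound level measured in the same mice.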
(A western blot detects proteins with antibodies after separation by electrophoresis.)

Calls of active or inactive are those of the source. The calls are words filed in the database; no cut-off is given here.

As to `C[C@@H]1COCCN1c1nc(-c2cnc(N)cc2C(F)F)nc(N2[C@H](C)COC[C@@H]2C)n1`, the remaining at 3 h, 5 µM in data set [1] amounted to 48.4%; in data set [2], 42.3%; in [3] it was 75.6%. The hepatocyte CLint at 5 µM in [4] came out at 4.3 µL/min/1e6 cells; in data set [5] it was 5.3 µL/min/1e6 cells; in [6], 1.8 µL/min/1e6 cells. Further, the half-life at 5 µM in data set [7] is 3.35 h; in data set [8], 8.17 h. Further, the AUC (usually the area under the concentration-time curve, a measure of exposure) at 96 h in [9] amounted to 2370 ng·h/mL. In addition, the figures for the CL/F in data set [10] and in [15] were 64.9 mL/min/kg and 40.5 mL/min/kg, respectively. Besides, the Cmax (usually the maximum level reached in the sampled fluid or tissue) in data set [11] was 1420 ng/mL; in data set [16], 3340 ng/mL. For the same molecule, the half-life in data set [12] is 2.9 h; in [17], 2.4 h. Besides, the Tmax (commonly the time from dosing to the highest level) in [13] was 0.5 h. In data set [14], the AUC(0-t) – broadly, the area under the concentration-time curve up to a stated or last time point – at 8 h was determined as 10300 ng·h/mL. The inhibition entry in data set [18] is “inactive”. Moreover, the inhibition result in data set [19] is “Active”.
